Blank lines part the entries; values can stand above or below the molecule they belong to. The source made the active and inactive calls. The rule behind the calls is not given here.
How the values were obtained:
[1] = tested on: L1210; assay: Cytostatic activity against mouse L1210 cells after 48 hrs by coulter counter analysis; type: functional, cell-based; details: L1210, 48 h
Procedure, shortened: (§1)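 Tumor cell proliferation assay with murine leukemia and human T-lymphoblast cells. IC50 is the concentration that inhibits proliferation by 50%. Values are means of at least two independent experiments.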

[2] = tested on: CCRF-CEM; assay: Cytostatic activity against human CEM cells after 72 hrs by coulter counter analysis; type: functional, cell-based; procedure, shortened: as §1
[3] = tested on: MIA PaCa-2; assay: Ratio of gemcitabine IC50 to compound IC50 for human MIAPaCa2 cells after 72 hrs by MTS assay; type: functional
[4] = tested on: BXPC-3; assay: Cytostatic activity against human BxPC3 cells after 72 hrs by MTS assay; type: functional, cell-based; details: BXPC-3, 72 h
Procedure, shortened: (§2)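 Pancreatic carcinoma cell proliferation assay. IC50 is the concentration that inhibits tumor cell proliferation by 50%. Values are means of at least two independent experiments.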

[5] = tested on: MIA PaCa-2; assay: Cytostatic activity against human MIAPaCa2 cells after 72 hrs by MTS assay; type: functional, cell-based; details: MIA PaCa-2, 72 h; procedure, shortened: as §2
[6] = Metabolic stability in human liver microsomes assessed as compound remaining at 0.5 uM after 1 hr by HPLC-Ms/Ms analysis; type: ADME; details: read-out: Stability
Procedure, shortened: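 Compounds incubated with human liver microsomes for 1 h. Percentage of parent remaining measured.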

[7] = tested on: BXPC-3; assay: Ratio of gemcitabine IC50 to compound IC50 for human BxPC3 cells after 72 hrs by MTS assay; type: functional
[8] = Half life in human hepatocytes at 1 uM; type: ADME, cell-based, Hepatocyte
Procedure, shortened: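 Compounds incubated with human hepatocytes. Half-life determined.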

[9] = molecular target: T1, Cytidine deaminase (Homo sapiens, UniProt P32320); assay: Drug degradation assessed as recombinant human cytidine deaminase-mediated dFdU formation at 100 uM measured at 30 mins by UV absorption spectroscopic analysis; type: ADME; details: 0.5 h
T1 sequence (P32320 whole entry): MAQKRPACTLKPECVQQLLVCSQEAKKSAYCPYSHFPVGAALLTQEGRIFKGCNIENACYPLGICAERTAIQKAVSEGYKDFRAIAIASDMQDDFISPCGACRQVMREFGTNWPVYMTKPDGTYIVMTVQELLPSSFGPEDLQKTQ
Procedure, shortened: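 The nucleoside or prodrug was incubated with cytidine deaminase for 30 min. Deamination was followed by UV absorbance spectra recorded between 220 and 350 nm.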

[10] = tested on: Serum; assay: Prodrug activation in rat serum assessed as formation of (S)-2-((((2R,3R,5R)-5-(4-amino-2-oxopyrimidin-1(2H)-yl)-4,4-difluoro-3-hydroxytetrahydrofuran-2-yl)methoxy)oxidophosphorylamino)propanoate at 5 mg measured after 6.5 mins by [31P]-NMR spectroscopic analysis; type: cell-free
Procedure, shortened: (§3)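 The prodrug was incubated in human or rat serum and followed over time by 31P NMR. Metabolites were assigned by chemical shift. Human serum spectra were resolved by Lorentz-Gauss deconvolution.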

[11] = tested on: MIA PaCa-2; assay: Antitumor activity against human MIAPaCa2 cells xenografted in Balb/c nude mouse assessed as tumor growth inhibition at 0.19 mmol/kg, ip administered every week for 3 weeks; type: functional, organism-based
[12] = Prodrug activation in human BxPC3 cells assessed as formation of dFdCTP after 24 hrs in presence of hENT1 inhibitor NBTI; type: cell-based; details: bxpc-3, 24 h
Procedure, shortened: (§4)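 Pancreatic cells were exposed to the agent for 24 h, with or without a dCK inhibitor or the hENT1 inhibitor NBTI. Intracellular dFdCTP was measured by UPLC-MS/MS on a C18 column. Elution used a 10 mM ammonium acetate/acetonitrile gradient at 700 μL/min. Detection was by triple-quadrupole heated electrospray, transition m/z 502.0→159.0 at 37 V collision energy.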

[13] = Prodrug activation in human MIAPaCa2 cells assessed as formation of dFdCTP after 24 hrs in presence of hENT1 inhibitor NBTI; type: cell-based; details: mia paca-2, 24 h; procedure, shortened: as §4
[14] = Cytotoxicity against human RT112 cells assessed as cell viability by MTT assay in presence of dCK substrate deoxycytidine; type: functional, cell-based; details: RT-112
Procedure, shortened: (§5)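 RT112 cancer cells were grown with the test agent, with or without 2′-deoxycytidine as a competing dCK substrate to mimic dCK down-regulation. Viable cells were counted by colorimetric MTT assay, and EC50 was taken as the concentration blocking proliferation by 50%.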

[15] = Cytotoxicity against human PANC1 cells assessed as cell viability by MTT assay in presence of hENT1 inhibitor dipyridamole; type: functional, cell-based; details: PANC-1
Procedure, shortened: (§6)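 PANC1 pancreatic cancer cells were grown with the test agent, with or without dipyridamole to block hENT1 nucleoside transport. Viable cells were counted by colorimetric MTT assay, and EC50 was taken as the concentration blocking proliferation by 50%.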

[16] = Prodrug activation assessed as carboxypeptidase Y (unknown origin)-mediated formation of (S)-2-((((2R,3R,5R)-5-(4-amino-2-oxopyrimidin-1(2H)-yl)-4,4-difluoro-3-hydroxytetrahydrofuran-2-yl)methoxy)oxidophosphorylamino)propanoate at 3 mg measured after 10 mins by [31P]-NMR spectroscopic analysis
Procedure, shortened: (§7)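 The prodrug was dissolved in acetone-d6 with Trizma buffer (pH 7.6). A blank spectrum was recorded at 25 °C, then carboxypeptidase Y was added. Conversion was followed by 31P NMR spectra recorded over time, with peaks assigned by chemical shift.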

[17] = Cytotoxicity against human PANC1 cells assessed as cell viability by MTT assay in absence of hENT1 inhibitor dipyridamole; type: functional, cell-based; details: PANC-1; procedure, shortened: as §6
[18] = Prodrug activation in human BxPC3 cells assessed as formation of dFdCTP after 24 hrs in presence of dCK inhibitor 2T2D; type: cell-based; details: bxpc-3, 24 h; procedure, shortened: as §4
[19] = tested on: Serum; assay: Prodrug activation in human serum assessed as formation of (S)-2-((((2R,3R,5R)-5-(4-amino-2-oxopyrimidin-1(2H)-yl)-4,4-difluoro-3-hydroxytetrahydrofuran-2-yl)methoxy)oxidophosphorylamino)propanoate at 5 mg measured after 5.5 hrs by [31P]-NMR spectroscopic analysis; type: cell-free; procedure, shortened: as §3
[20] = Cytotoxicity against human RT112 cells assessed as cell viability by MTT assay in absence of dCK substrate deoxycytidine; type: functional, cell-based; details: RT-112; procedure, shortened: as §5
[21] = tested on: Mus musculus; assay: Toxicity in Balb/c nude mouse xenografted with human BxPC3 cells assessed as change in body weight at 0.19 to 0.076 mmol/kg, ip administered 2 times per week for 2 weeks measured every week during compound treatment; type: organism-based, BXPC-3; details: in vivo, 336 h
[22] = tested on: BXPC-3; assay: Antitumor activity against human BxPC3 cells xenografted in Balb/c nude mouse assessed as tumor growth inhibition at 0.19 mmol/kg, ip administered every week for 3 weeks; type: functional, organism-based
[23] = tested on: MIA PaCa-2; assay: Antitumor activity against human MIAPaCa2 cells xenografted in Balb/c nude mouse assessed as tumor growth inhibition at 0.076 mmol/kg, ip measured on day 7; type: functional, organism-based
[24] = Prodrug activation assessed as carboxypeptidase Y (unknown origin)-mediated formation of (S)-2-((((2R,3R,5R)-5-(4-amino-2-oxopyrimidin-1(2H)-yl)-4,4-difluoro-3-hydroxytetrahydrofuran-2-yl)methoxy)oxidophosphorylamino)propanoate at 3 mg measured within 12 hrs by [31P]-NMR spectroscopic analysis; procedure, shortened: as §7
[25] = tested on: Mus musculus; assay: Toxicity in Balb/c nude mouse xenografted with human MIAPaCa2 cells assessed as change in body weight at 0.19 to 0.076 mmol/kg, ip administered 2 times per week for 2 weeks measured every week during compound treatment relative to vehicle-treated control; type: organism-based, MIA PaCa-2; details: in vivo, 336 h
[26] = Prodrug activation in human MIAPaCa2 cells assessed as formation of dFdCTP after 24 hrs in presence of dCK inhibitor 2T2D; type: cell-based; details: mia paca-2, 24 h; procedure, shortened: as §4
[27] = Prodrug activation assessed as carboxypeptidase Y (unknown origin)-mediated formation of (2S)-2-((((2R,3R,5R)-5-(4-amino-2-oxopyrimidin-1(2H)-yl)-4,4-difluoro-3-hydroxytetrahydrofuran-2-yl)methoxy)(phenoxy)phosphorylamino)propanoate at 3 mg measured within 10 mins by [31P]-NMR spectroscopic analysis; procedure, shortened: as §7
[28] = tested on: RT-112; assay: Ratio of EC50 for human RT112 cells in presence of dCK substrate deoxycytidine to EC50 for human RT112 cells in absence of dCK substrate deoxycytidine; type: functional
Procedure, shortened: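 RT112 cells exposed to compound with or without the dCK substrate 2′-deoxycytidine, which competes for dCK activity. Viable cells counted by colorimetric MTT assay. EC50 is the concentration blocking cell proliferation, compared between the two conditions.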

[29] = molecular target: T1, Cytidine deaminase; assay: Drug degradation assessed as recombinant human cytidine deaminase-mediated dFdU formation at 100 uM measured within 2 mins by UV absorption spectroscopic analysis; type: ADME
Procedure, shortened: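 Compound or gemcitabine incubated with cytidine deaminase. UV absorption scanned at 220–350 nm over 30 min. Deamination to dFdU is read as an absorbance shift from 267 to 257 nm.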

Compound: CCCCCCOC(=O)[C@H](C)NP(=O)(OC[C@H]1O[C@@H](n2ccc(N)nc2=O)C(F)(F)[C@@H]1O)Oc1cccc2ccccc12 (some centres undefined)
IC50 [1]: 0.022 µM | IC50 [2]: 0.075 µM

IC50 [4]: 0.15 µM | IC50 [5]: 0.46 µM
Compound: C[C@H](NP(=O)(OC[C@H]1O[C@@H](n2ccc(N)nc2=O)C(F)(F)[C@@H]1O)Oc1cccc2ccccc12)C(=O)OC1CCCC1 (some centres undefined)
IC50 [1]: 0.18 µM | Ratio IC50 [3]: 2 | IC50 [2]: 0.11 µM

Compound: C[C@H](NP(=O)(OC[C@H]1O[C@@H](n2ccc(N)nc2=O)C(F)(F)[C@@H]1O)Oc1cccc2ccccc12)C(=O)OC1CCCCC1 (some centres undefined)
IC50 [1]: 0.32 µM | IC50 [2]: 0.14 µM

remaining at 1 h, 0.5 µM [6]: 1% | IC50 [4]: 0.24 µM | half-life at 1 µM [8]: 1.32 h | IC50 [5]: 0.57 µM
Compound: C[C@H](NP(=O)(OC[C@H]1O[C@@H](n2ccc(N)nc2=O)C(F)(F)[C@@H]1O)Oc1cccc2ccccc12)C(=O)OCc1ccccc1 (some centres undefined)
IC50 [1]: 0.035 µM | Ratio IC50 [3]: 2 | Ratio IC50 [7]: 2 | IC50 [2]: 0.1 µM

Compound: CCCCCOC(=O)[C@H](C)NP(=O)(OC[C@H]1O[C@@H](n2ccc(N)nc2=O)C(F)(F)[C@@H]1O)Oc1cccc2ccccc12 (some centres undefined)
IC50 [1]: 0.03 µM | IC50 [2]: 0.073 µM

Compound: C[C@H](NP(=O)(OC[C@H]1O[C@@H](n2ccc(N)nc2=O)C(F)(F)[C@@H]1O)Oc1ccccc1)C(=O)OCc1ccccc1 (some centres undefined) [FOSGEMCITABINE PALABENAMIDE]
Stability [9]: Stable | Drug metabolism [10]: Active | TGI [11]: Active | Drug metabolism [12]: Active | IC50 [1]: 0.035 µM | Drug metabolism [13]: Active | EC50 [14]: 0.0007 µM | IC50 [4]: 0.15 µM | EC50 [15]: 162 µM | Drug metabolism [16]: Active | EC50 [17]: 190 µM | Drug metabolism [18]: Active | Drug metabolism [19]: Active | IC50 [5]: 0.44 µM | EC50 [20]: 0.0002 µM | Activity [21]: Non-toxic | TGI [22]: Active | TGI [23]: Active | Drug metabolism [24]: Active | IC50 [2]: 0.1 µM | Activity [25]: < 4% | Drug metabolism [26]: Active | Drug metabolism [27]: Active

Drug metabolism [12]: Not Active | Drug metabolism [13]: Not Active | IC50 [4]: 0.67 µM | Drug metabolism [18]: Not Active | IC50 [5]: 1.04 µM | Drug metabolism [26]: Not Active | Stability [29]: Unstable
Compound: Nc1ccn([C@@H]2O[C@H](CO)[C@@H](O)C2(F)F)c(=O)n1 [GEMCITABINE]
TGI [11]: Active | EC50 [14]: 0.105 µM | EC50 [15]: > 2000 µM | EC50 [17]: 611 µM | EC50 [20]: 0.0014 µM | Activity [21]: Non-toxic | Ratio EC50 [28]: 75 | TGI [22]: inactive | TGI [23]: Active | IC50 [2]: 0.086 µM

From ChEMBL document CHEMBL3124861, “Application of ProTide technology to gemcitabine: a successful approach to overcome the key cancer resistance mechanisms leads to a new agent (NUC-1031) in clinical development” (J Med Chem, 2014)
